Molecules are shown by their SMILES.

Usually IC50 stands for the concentration that gives 50% inhibition. Broadly, the solubility is how much of the substance goes into solution per volume. What is called EC50 is the concentration needed to bring the measured effect to its halfway point. Higher therefore signals weaker potency.

The test system of data set [1] is Raji. Briefly: Cytotoxicity against human Raji cells after 72 hrs by luminescence assay. It is filed as cell-based.
Data set [2] relates to HepG2. Briefly: Cytotoxicity against human HepG2 cells after 72 hrs by luminescence assay. It is filed as cell-based. The conditions noted are these: hepg2, 72 h.
A short description of data set [3]: Selectivity ratio of EC50 for human HepG2 cells to EC50 for Plasmodium falciparum.
In data set [4] the test system is BJ. Put plainly: Cytotoxicity against human BJ cells after 72 hrs by luminescence assay. It is filed as cell-based.
Data set [5] has as its system HEK293. Briefly: Cytotoxicity against human HEK293 cells after 72 hrs by luminescence assay. It is filed as cell-based. The conditions noted are these: hek293, 72 h.
Data set [6] concerns the target Sulfonylurea receptor 2, Kir6.2 (Homo sapiens, UniProt O60706+Q14654). Briefly: Inhibition of human kir6.2/SUR2A ion channel coexpressed in human HEK293 cells after 5 mins by patch clamp assay. It is filed as cell-based. In outline: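 Human KCNJ11 (Kir6.2) and SUR2A were co-expressed in HEK293 cells to give the ATP-sensitive current IKATP. The assay was run at room temperature by automated parallel patch clamp, with dose-response at 0.2, 0.6, 1.6 and 5 µM. Exposure was 5 min per concentration, with each concentration in two cells (n ≥ 2).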
On the technique in general: Patch clamp records ionic current or voltage across a cell membrane.

The target in data set [7] is T1, Sodium channel protein type 5 subunit alpha (Homo sapiens, UniProt Q14524). Briefly: Inhibition of human cloned Nav1.5 channel expressed in chinese hamster CHO cells assessed as phasic inhibition after 5 mins by patch clamp assay. It is filed as cell-based.
Data set [8] in a line: Chemical stability in simulated gastric fluid at pH 5 over 24 hrs. It is filed as physicochemical. Conditions: simulated gi fluid, pH 5, 24 h.
The target of data set [9] is T1, Sodium channel protein type 5 subunit alpha. Briefly: Inhibition of human cloned Nav1.5 channel expressed in chinese hamster CHO cells assessed as tonic inhibition after 5 mins by patch clamp assay. It is filed as cell-based.
Data set [10] is described as follows: Chemical stability in simulated gastric fluid at pH 2 over 24 hrs. It is filed as physicochemical. Conditions: simulated gi fluid, pH 2, 24 h.
In data set [11] the test system is Plasma. Briefly: Metabolic stability in mouse plasma over 24 hrs. It is filed as ADME, cell-free.
Data set [12] can be described thus: Solubility of the compound in phosphate buffered saline by UV spectrophotometry. It is filed as physicochemical.
In data set [13] the test system is Plasmodium falciparum. Briefly: Antimalarial activity against erythrocytic stage of chloroquine-sensitive Plasmodium falciparum 3D7 after 72 hrs by spectrophotometry. It is filed as functional, organism-based. The conditions noted are these: 3D7, 72 h.
Data set [14] has as its system Plasmodium falciparum. Briefly: Antimalarial activity against erythrocytic stage of chloroquine-resistant Plasmodium falciparum K1 after 72 hrs by spectrophotometry. It is filed as functional, organism-based. The conditions noted are these: K1, 72 h.

T1 sequence (Q14524 whole entry): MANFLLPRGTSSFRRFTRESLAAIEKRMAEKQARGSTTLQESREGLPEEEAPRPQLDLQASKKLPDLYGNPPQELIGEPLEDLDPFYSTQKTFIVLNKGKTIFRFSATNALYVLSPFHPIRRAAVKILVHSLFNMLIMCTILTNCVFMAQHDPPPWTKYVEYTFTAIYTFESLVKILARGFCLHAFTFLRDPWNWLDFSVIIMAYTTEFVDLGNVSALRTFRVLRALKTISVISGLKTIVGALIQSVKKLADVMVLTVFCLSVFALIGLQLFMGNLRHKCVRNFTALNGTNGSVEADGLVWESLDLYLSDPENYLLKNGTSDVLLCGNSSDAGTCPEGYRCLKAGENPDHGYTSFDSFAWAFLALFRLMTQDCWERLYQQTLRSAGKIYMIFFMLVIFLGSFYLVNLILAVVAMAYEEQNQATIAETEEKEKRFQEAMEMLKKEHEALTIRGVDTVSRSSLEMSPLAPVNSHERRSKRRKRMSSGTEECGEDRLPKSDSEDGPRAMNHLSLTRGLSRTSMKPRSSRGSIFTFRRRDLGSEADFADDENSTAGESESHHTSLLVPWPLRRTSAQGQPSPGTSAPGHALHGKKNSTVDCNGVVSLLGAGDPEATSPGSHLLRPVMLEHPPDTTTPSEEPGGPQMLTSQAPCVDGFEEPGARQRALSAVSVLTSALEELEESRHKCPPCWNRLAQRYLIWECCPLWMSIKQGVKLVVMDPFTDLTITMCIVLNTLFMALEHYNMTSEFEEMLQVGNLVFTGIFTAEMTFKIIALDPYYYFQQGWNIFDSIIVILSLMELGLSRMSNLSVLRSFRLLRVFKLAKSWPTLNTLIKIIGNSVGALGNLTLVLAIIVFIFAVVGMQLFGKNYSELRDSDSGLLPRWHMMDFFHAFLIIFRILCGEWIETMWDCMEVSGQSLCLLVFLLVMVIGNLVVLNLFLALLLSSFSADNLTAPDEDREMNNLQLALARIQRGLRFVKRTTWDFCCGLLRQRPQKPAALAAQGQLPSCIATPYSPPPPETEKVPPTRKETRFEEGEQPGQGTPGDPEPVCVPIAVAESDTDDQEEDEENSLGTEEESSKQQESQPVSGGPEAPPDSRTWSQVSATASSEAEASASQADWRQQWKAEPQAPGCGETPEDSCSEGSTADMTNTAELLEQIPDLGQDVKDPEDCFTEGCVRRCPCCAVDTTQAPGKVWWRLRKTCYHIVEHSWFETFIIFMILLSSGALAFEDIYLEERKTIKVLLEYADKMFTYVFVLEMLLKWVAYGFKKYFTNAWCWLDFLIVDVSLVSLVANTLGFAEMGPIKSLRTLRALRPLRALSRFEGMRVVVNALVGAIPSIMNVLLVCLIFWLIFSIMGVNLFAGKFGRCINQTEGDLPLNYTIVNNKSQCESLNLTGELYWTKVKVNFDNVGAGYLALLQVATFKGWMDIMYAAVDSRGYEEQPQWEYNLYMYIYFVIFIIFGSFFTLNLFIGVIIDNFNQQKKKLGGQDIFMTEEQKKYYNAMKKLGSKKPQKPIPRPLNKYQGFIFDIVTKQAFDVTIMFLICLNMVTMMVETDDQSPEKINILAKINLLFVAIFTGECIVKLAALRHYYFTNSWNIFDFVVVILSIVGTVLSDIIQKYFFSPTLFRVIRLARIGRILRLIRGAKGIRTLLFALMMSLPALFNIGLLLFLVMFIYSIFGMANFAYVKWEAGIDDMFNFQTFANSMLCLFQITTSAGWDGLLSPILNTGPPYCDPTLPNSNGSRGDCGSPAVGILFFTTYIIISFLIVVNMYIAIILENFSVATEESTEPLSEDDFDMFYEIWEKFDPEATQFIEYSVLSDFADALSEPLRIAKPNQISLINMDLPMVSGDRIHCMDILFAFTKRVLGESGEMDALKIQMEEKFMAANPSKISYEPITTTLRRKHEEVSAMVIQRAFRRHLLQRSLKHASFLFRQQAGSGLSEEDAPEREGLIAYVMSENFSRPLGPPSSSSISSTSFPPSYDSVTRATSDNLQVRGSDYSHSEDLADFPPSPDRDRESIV
Sulfonylurea receptor 2, Kir6.2, sequence (Q14654 whole entry): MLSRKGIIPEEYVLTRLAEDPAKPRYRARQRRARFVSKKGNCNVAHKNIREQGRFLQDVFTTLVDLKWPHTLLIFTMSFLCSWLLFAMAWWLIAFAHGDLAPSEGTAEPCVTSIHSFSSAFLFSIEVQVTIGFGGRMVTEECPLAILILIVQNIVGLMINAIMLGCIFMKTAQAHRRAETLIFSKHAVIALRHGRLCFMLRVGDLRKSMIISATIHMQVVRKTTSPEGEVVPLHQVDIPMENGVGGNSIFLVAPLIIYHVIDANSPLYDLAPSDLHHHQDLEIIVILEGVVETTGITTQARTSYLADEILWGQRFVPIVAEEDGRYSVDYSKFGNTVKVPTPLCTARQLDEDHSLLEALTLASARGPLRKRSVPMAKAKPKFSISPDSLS
Sulfonylurea receptor 2, Kir6.2, sequence (O60706 whole entry): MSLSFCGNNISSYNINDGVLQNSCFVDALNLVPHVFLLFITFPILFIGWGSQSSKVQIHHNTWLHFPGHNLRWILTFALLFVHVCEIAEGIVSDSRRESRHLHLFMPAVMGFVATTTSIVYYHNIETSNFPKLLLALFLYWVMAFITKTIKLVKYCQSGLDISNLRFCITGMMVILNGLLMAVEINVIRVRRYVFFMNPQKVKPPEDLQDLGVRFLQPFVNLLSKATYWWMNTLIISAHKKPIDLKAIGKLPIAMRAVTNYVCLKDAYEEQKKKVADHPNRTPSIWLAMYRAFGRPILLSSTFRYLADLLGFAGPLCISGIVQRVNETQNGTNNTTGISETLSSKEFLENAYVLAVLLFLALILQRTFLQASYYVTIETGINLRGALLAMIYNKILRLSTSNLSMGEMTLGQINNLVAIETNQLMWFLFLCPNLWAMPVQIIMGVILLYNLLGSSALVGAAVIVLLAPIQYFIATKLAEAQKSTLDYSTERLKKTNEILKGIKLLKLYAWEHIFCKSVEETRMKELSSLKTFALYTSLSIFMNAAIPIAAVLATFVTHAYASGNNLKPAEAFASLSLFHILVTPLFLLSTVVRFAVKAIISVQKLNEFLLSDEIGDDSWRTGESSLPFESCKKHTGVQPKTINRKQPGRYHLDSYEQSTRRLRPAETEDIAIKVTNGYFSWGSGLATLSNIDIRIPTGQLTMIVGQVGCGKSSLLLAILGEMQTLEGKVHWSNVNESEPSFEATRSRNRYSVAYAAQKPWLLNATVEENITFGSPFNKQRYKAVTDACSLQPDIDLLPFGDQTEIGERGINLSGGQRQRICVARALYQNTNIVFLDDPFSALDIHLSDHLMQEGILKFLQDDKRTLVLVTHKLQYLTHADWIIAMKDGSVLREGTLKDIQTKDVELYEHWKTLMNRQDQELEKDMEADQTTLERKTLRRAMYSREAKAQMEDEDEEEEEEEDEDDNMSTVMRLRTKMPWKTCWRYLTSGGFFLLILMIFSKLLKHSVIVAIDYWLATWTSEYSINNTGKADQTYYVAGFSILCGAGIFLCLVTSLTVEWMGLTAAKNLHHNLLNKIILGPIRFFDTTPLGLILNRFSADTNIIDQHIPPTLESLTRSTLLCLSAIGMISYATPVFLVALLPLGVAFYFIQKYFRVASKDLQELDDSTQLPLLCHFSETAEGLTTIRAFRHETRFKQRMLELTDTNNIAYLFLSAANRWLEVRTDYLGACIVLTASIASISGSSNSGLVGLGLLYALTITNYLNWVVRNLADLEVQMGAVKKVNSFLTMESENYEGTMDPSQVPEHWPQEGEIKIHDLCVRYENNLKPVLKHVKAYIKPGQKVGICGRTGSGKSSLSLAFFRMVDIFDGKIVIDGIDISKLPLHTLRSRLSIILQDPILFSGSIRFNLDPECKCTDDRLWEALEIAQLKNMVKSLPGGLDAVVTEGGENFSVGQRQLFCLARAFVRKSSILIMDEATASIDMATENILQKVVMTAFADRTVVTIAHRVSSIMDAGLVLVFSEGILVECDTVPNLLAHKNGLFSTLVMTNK

As to `CC(C)(C)NCC(O)COc1ccccc1C(=O)CCc1ccccc1.Cl` (racemic), the Activity result in [1], in [2], in data set [4] and in data set [5] was “Non-toxic” each time. The selectivity ratio in data set [3] is > 10.
Turning to `Cl.O=C(CCc1ccccc1)c1ccccc1OCC1CO1` (racemic), the Activity result in data set [1], in data set [2], in data set [4] and in data set [5] was “Non-toxic” each time. Moreover, the selectivity ratio in data set [3] was > 10.
On to `Cl.O=C(CCc1ccccc1)c1cc(F)ccc1OCC1CO1` (racemic), for which the Activity entry in data set [1], in data set [2], in data set [4] and in data set [5] was “Non-toxic” each time. In data set [3], the selectivity ratio was > 10.
For `Cl.O=C(CCc1ccc(F)cc1)c1ccccc1OCC1CO1` (racemic), the Activity result in data set [1], in [2], in [4] and in data set [5] was “Non-toxic” throughout. For the same compound, the selectivity ratio in data set [3] is > 10.
Consider `Cl.O=C(CCc1ccc(F)cc1)c1cc(F)ccc1OCC1CO1` (racemic), for which the Activity result in data set [1], in data set [2], in data set [4] and in data set [5] was “Non-toxic” each time. In [3], the selectivity ratio was > 10.
With `Cl.O=C(CCc1ccccc1)c1ccccc1OCC(O)CNCc1ccccc1` (racemic), the Activity result in [1], in data set [2], in data set [4] and in data set [5] was “Non-toxic” in each case. Also, the selectivity ratio in data set [3] is > 10.
For `Cl.O=C(CCc1ccccc1)c1ccccc1OCC(O)CN(Cc1ccccc1)c1ccccc1` (racemic), the Activity entry in data set [1], in data set [2], in [4] and in [5] was “Non-toxic” each time. Also, in [3], the selectivity ratio is > 10.
`Cc1cccc(N(CC(O)COc2ccccc2C(=O)CCc2ccccc2)c2ccccc2)c1.Cl` (racemic): the Activity result in data set [1], in [2], in [4] and in data set [5] was “Non-toxic” in each case. For the same compound, the selectivity ratio in data set [3] was > 10.
For `CN(CCc1ccccc1)CC(O)COc1ccccc1C(=O)CCc1ccccc1.Cl` (racemic), the Activity entry in data set [1], in [2], in data set [4] and in data set [5] was “Non-toxic” each time. Further, in data set [3], the selectivity ratio is > 10.
`CCN(CC)CC(O)COc1ccccc1C(=O)CCc1ccccc1.Cl` (racemic): the Activity entry in [1], in data set [2], in data set [4] and in data set [5] was “Non-toxic” each time. Besides, in data set [3], the selectivity ratio was > 10.
On to `CCCN(CCC)CC(O)COc1ccccc1C(=O)CCc1ccccc1.Cl` (racemic), for which the Activity result in data set [1], in data set [2], in data set [4] and in data set [5] was “Non-toxic” each time. The selectivity ratio in data set [3] is > 10.
For the compound `CCCCN(CCCC)CC(O)COc1ccccc1C(=O)CCc1ccccc1.Cl` (racemic), the Activity result in data set [1], in [2], in data set [4] and in [5] was “Non-toxic” in each case. Also, the selectivity ratio in data set [3] is > 10.
As for `CC(C)N(CC(O)COc1ccccc1C(=O)CCc1ccccc1)c1ccccc1.Cl` (racemic), the Activity result in [1], in data set [2], in data set [4] and in data set [5] was “Non-toxic” each time. In data set [3], the selectivity ratio was > 10.
In the case of `Cl.O=C(CCc1ccccc1)c1ccccc1OCC(O)CN(C1CCCCC1)C1CCCCC1` (racemic), the Activity result in data set [1], in data set [2], in data set [4] and in [5] was “Non-toxic” each time. The selectivity ratio in [3] is > 10.
Turning to `Cl.O=C(CCc1ccc(F)cc1)c1ccccc1OCC(O)CNCc1ccccc1` (racemic), the Activity result in data set [1], in data set [2], in [4] and in data set [5] was “Non-toxic” each time. Further, in data set [3], the selectivity ratio was > 10.
`Cl.O=C(CCc1ccc(F)cc1)c1ccccc1OCC(O)CN(Cc1ccccc1)c1ccccc1` (racemic): the Activity entry in data set [1], in [2], in data set [4] and in data set [5] was “Non-toxic” throughout. The selectivity ratio in [3] was > 10.
Take `COc1cccc(N(CC(O)COc2ccccc2C(=O)CCc2ccc(F)cc2)c2ccccc2)c1.Cl` (racemic): the Activity entry in [1], in data set [2], in [4] and in data set [5] was “Non-toxic” each time. Further, the selectivity ratio in data set [3] is > 10.
For `CN(CCc1ccccc1)CC(O)COc1ccccc1C(=O)CCc1ccc(F)cc1.Cl` (racemic), the Activity entry in [1], in [2], in [4] and in data set [5] was “Non-toxic” each time. Moreover, in data set [3], the selectivity ratio is > 10.
`CCN(CC)CC(O)COc1ccccc1C(=O)CCc1ccc(F)cc1.Cl` (racemic): the Activity entry in [1], in data set [2], in [4] and in [5] was “Non-toxic” each time. In data set [3], the selectivity ratio is > 10.
Consider `CCCN(CCC)CC(O)COc1ccccc1C(=O)CCc1ccc(F)cc1.Cl` (racemic), for which the Activity entry in data set [1], in data set [2], in data set [4] and in data set [5] was “Non-toxic” throughout. Besides, the selectivity ratio in [3] was > 10.
Consider `CCCCN(CCCC)CC(O)COc1ccccc1C(=O)CCc1ccc(F)cc1.Cl` (racemic), for which the Activity result in data set [1], in data set [2], in data set [4] and in data set [5] was “Non-toxic” in each case. Besides, the selectivity ratio in [3] is > 10.
For the compound `CC(C)N(CC(O)COc1ccccc1C(=O)CCc1ccc(F)cc1)c1ccccc1.Cl` (racemic), the Activity result in data set [1], in data set [2], in data set [4] and in data set [5] was “Non-toxic” each time. For the same compound, the selectivity ratio in data set [3] was > 10.
For `Cl.O=C(CCc1ccc(F)cc1)c1ccccc1OCC(O)CN(C1CCCCC1)C1CCCCC1` (racemic), the Activity result in [1], in data set [2], in [4] and in data set [5] was “Non-toxic” in each case. For the same compound, the selectivity ratio in data set [3] was > 10.
As to `Cl.O=C(CCc1ccccc1)c1ccccc1OCC(O)CN1CCC(c2ccccc2)CC1` (racemic), the Activity entry in data set [1], in [2], in data set [4] and in data set [5] was “Non-toxic” in each case. In addition, the half-maximal inhibitory concentration (IC50) in data set [6], in [7] and in [9] was > 5 µM throughout. Also, the Stability result in data set [8], in [10] and in [11] was “Stable” in each case. For the same compound, in data set [12], the concentration in solution (solubility) came to 7.27 µM.
With `Cl.O=C(CCc1ccc(F)cc1)c1ccccc1OCC(O)CN1CCN(C(c2ccccc2)c2ccccc2)CC1` (racemic), the Activity entry in data set [1], in data set [2], in [4] and in data set [5] was “Non-toxic” each time. Further, the concentration for a half-maximal effect (EC50) in data set [13] and in data set [14] was < 0.1 µM throughout. Besides, the selectivity ratio in data set [3] is > 10.
On to `Cl.O=C(CCc1ccccc1)c1cc(F)ccc1OCC(O)CN1CCN(C(c2ccccc2)c2ccccc2)CC1` (racemic), for which the Activity entry in [1], in [2], in data set [4] and in data set [5] was “Non-toxic” each time. In addition, the IC50 in data set [6], in data set [7] and in [9] was > 5 µM throughout. For the same compound, the Stability entry in data set [8], in [10] and in [11] was “Stable” throughout. Moreover, the concentration in solution in data set [12] (solubility) was 0.11 µM.

The values above are taken from ChEMBL document CHEMBL1914304 (J Med Chem, 2011).
